Publication PMC12495087 (ESMO Open, 2025)
pKd: −log10 of the molar value.

Legend:
[1] = phase I study: plasma pharmacokinetics; type: in vivo, human
RET-mutant MTC = experiment: phase I study: tumor response per RECIST v.1.1, MTC; type: in vivo, human
[2] = test system: advanced solid tumors with RET gene alteration; experiment: phase I study: tumor response per RECIST v.1.1, evaluable analysis set; type: in vivo, human
Method in brief: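 Investigator assessed response by RECIST v1.1. Drug was taken orally once daily in 28-day cycles, 10–150 mg in part A escalation and 75 mg in part B expansion, until progression. ORR and DCR summarised with two-sided 95% exact CIs. Duration of response and other time-to-event endpoints estimated by Kaplan–Meier.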

[3] = test system: tumors with local RET results; experiment: clinical outcome by local RET result; type: in vivo, human
Method in brief: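 RET alteration was confirmed locally by DNA- or RNA-based assays of tumour tissue or blood. Patients took oral drug once daily in 28-day cycles (10–150 mg escalation; expansion at recommended phase II dose). Investigator assessed response by RECIST v1.1 in patients with evaluable overall response and percent tumour-size change from baseline. ORR and DCR summarised with two-sided 95% exact CIs.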

RET = details: read-out: kd, potency against RET; cited from earlier work
[4] = test system: tumors with cfDNA-detected RET alterations; experiment: clinical outcome by cfDNA RET alteration; type: in vivo, human
Method in brief: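 Adults with advanced RET-altered solid tumours took oral drug once daily in 28-day cycles (10–150 mg dose escalation; expansion at recommended phase II dose). RET status came from plasma cfDNA drawn at screening (within 28 days pre-dose), cycle 1 day 15 (±2 days) and cycle 2 day 1. Investigator assessed response by RECIST v1.1 in patients with evaluable response and tumour-size change. ORR/DCR given with two-sided 95% exact CIs.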

[5] = 58 patients with cfDNA RET alterations
[6] = cfDNA RET alteration total, n = 58

For COc1cc2cc(-c3ccc(CC(=O)Nc4cc(C(C)(C)C(F)(F)F)no4)cn3)cnc2cc1OC [BOS172738], which “plasma concentrations remained quantifiable through” value ([1]; after dosing, cycle 1 day 1 and day 15) is on record?
Its value is ≥ 24 h.

And the half-life ([1]; human, plasma, oral)?
Its half-life is 41.9 to 84.1 h.

What about the Tmax ([1]; human, plasma, oral, cycle 1 day 1, range across all dose levels) of the same compound?
The Tmax was 3 to 10 h.

And the Tmax ([1]; human, plasma, oral, cycle 1 day 15, range across dose levels)?
Its Tmax is 1 to 3.1 h.

What about the “steady state reached by” value ([1]; most treatment groups, based on mean trough concentration and effective t½) of the same compound?
The value was ≤ 15 days.

What about the “median PFS” value (RET-mutant MTC; MTC) of the same compound?
Its value is 12.75 months.

And the “median DoR” value (RET-mutant MTC; confirmed responders with MTC)?
Its value is 19.15 months.

What about the “objective DCR (ODCR)” value ([2]; 100 mg dose, part A) of the same compound?
Its value is 93%.

What about the “median time to response” value ([2]; all confirmed responders) of the same compound?
The value was 1.79 months.

And the “reduction in brain target lesions” value ([2]; one patient with brain metastases, first post-baseline scan)?
Its value is 43%.

And the “median PFS” value ([2]; overall, evaluable analysis set)?
Its value is 7.16 months.

And the “BOR: CR” value ([2]; parts A and B total, N=101)?
Its value is “No patients”.

And the intracranial activity ([2]; patients with brain metastases)?
The intracranial activity was “intracranial activity was also observed”.

What about the “BOR: PD” value ([3]; local Indel, n = 6) of the same compound?
Its value is 1 (17) n (%).

And the “BOR: PR” value ([3]; local Indel, n = 6)?
Its value is 1 (17) n (%).

What about the “BOR: SD” value ([3]; local Indel, n = 6) of the same compound?
The value was 4 (67) n (%).

What about the “DCR (PR + SD)” value ([3]; local Indel, n = 6) of the same compound?
Its value is 5 (83) n (%).

What about the ORR ([3]; local Indel, n = 6) of the same compound?
The ORR was 1 (17) n (%).

And the “BOR: PD” value ([3]; local RET fusions, n = 57)?
The value was 10 (18) n (%).

What about the “BOR: PR” value ([3]; local RET fusions, n = 57) of the same compound?
The value was 21 (37) n (%).

And the “BOR: SD” value ([3]; local RET fusions, n = 57)?
The value was 26 (46) n (%).

And the “DCR (PR + SD)” value ([3]; local RET fusions, n = 57)?
The value was 47 (82) n (%).

And the ORR ([3]; local RET fusions, n = 57)?
The ORR was 21 (37) n (%).

What about the “BOR: PD” value ([3]; local RET total, n = 93) of the same compound?
Its value is 20 (22) n (%).

And the “BOR: PR” value ([3]; local RET total, n = 93)?
The value was 28 (30) n (%).

And the “BOR: SD” value ([3]; local RET total, n = 93)?
Its value is 45 (48) n (%).

What about the “DCR (PR + SD)” value ([3]; local RET total, n = 93) of the same compound?
Its value is 73 (78) n (%).

What about the ORR ([3]; local RET total, n = 93) of the same compound?
The ORR was 28 (30) n (%).

And the “BOR: PD” value ([3]; local SNV, n = 30)?
The value was 9 (30) n (%).

And the “BOR: PR” value ([3]; local SNV, n = 30)?
Its value is 6 (20) n (%).

And the “BOR: SD” value ([3]; local SNV, n = 30)?
The value was 15 (50) n (%).

What about the “DCR (PR + SD)” value ([3]; local SNV, n = 30) of the same compound?
Its value is 21 (70) n (%).

What about the ORR ([3]; local SNV, n = 30) of the same compound?
The ORR was 6 (20) n (%).

And the pKd (RET)?
The pKd was ≥ 9.00.

And the “partial responses as best response” value [4, 5]?
The value was 29%.

And the “progressive disease as best response” value [4, 5]?
Its value is 28%.

What about the “stable disease as best response” value [4, 5] of the same compound?
The value was 43%.

And the “BOR: PD” value [4, 6]?
The value was 16 (28) n (%).

And the “BOR: PR” value [4, 6]?
The value was 17 (29) n (%).

And the “BOR: SD” value [4, 6]?
Its value is 25 (43) n (%).

And the “DCR (PR + SD)” value [4, 6]?
Its value is 42 (72) n (%).

And the ORR [4, 6]?
The ORR was 17 (29) n (%).

And the “BOR: PD” value ([4]; cfDNA RET fusions + SNV, n = 2)?
Its value is 1 (50) n (%).

And the “BOR: PR” value ([4]; cfDNA RET fusions + SNV, n = 2)?
Its value is 1 (50) n (%).

And the “BOR: SD” value ([4]; cfDNA RET fusions + SNV, n = 2)?
Its value is 0 n (%).

And the “DCR (PR + SD)” value ([4]; cfDNA RET fusions + SNV, n = 2)?
The value was 1 (50) n (%).

And the ORR ([4]; cfDNA RET fusions + SNV, n = 2)?
The ORR was 1 (50) n (%).

And the “BOR: PD” value ([4]; cfDNA RET fusions, n = 37)?
Its value is 6 (16) n (%).

And the “BOR: PR” value ([4]; cfDNA RET fusions, n = 37)?
The value was 12 (32) n (%).

And the “BOR: SD” value ([4]; cfDNA RET fusions, n = 37)?
The value was 19 (51) n (%).

What about the “DCR (PR + SD)” value ([4]; cfDNA RET fusions, n = 37) of the same compound?
Its value is 31 (84) n (%).

And the ORR ([4]; cfDNA RET fusions, n = 37)?
Its ORR is 12 (32) n (%).

And the “BOR: PD” value ([4]; cfDNA SNV, n = 19)?
The value was 9 (47) n (%).

What about the “BOR: PR” value ([4]; cfDNA SNV, n = 19) of the same compound?
The value was 4 (21) n (%).

And the “BOR: SD” value ([4]; cfDNA SNV, n = 19)?
Its value is 6 (32) n (%).

And the “DCR (PR + SD)” value ([4]; cfDNA SNV, n = 19)?
The value was 10 (53) n (%).

And the ORR ([4]; cfDNA SNV, n = 19)?
The ORR was 4 (21) n (%).
